In one data set the test system is SF-295. In words: Cytotoxicity against human SF295 cells for 72 hrs by MTT assay. To be noted: SF-295, 72 h. It is filed as functional, cell-based. Summed up: (§1)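 Cells kept in RPMI 1640 with 10% fetal bovine serum, 2 mM glutamine, 100 U/mL penicillin and streptomycin, at 37 °C under 5% CO₂. Compounds were dissolved in DMSO and diluted with water to 1 mg/mL, then incubated with cells for 72 h. Growth was read by MTT, with doxorubicin as positive control. IC₅₀ is the concentration giving 50% growth inhibition, in triplicate.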

In a further data set the test system is HCT-8. Kind of data set: Cytotoxicity against human HCT8 cells for 72 hrs by MTT assay. To be noted: HCT-8, 72 h. It is filed as functional, cell-based. The method in brief: as §1
For a further data set, the system named is MDA-MB-435. Kind of data set: Cytotoxicity against human MDA-MB-435 cells for 72 hrs by MTT assay. It is filed as functional, cell-based. Conditions: MDA-MB-435, 72 h. The method in brief: as §1
Data set [1] in a line: Toxicity against mouse erythrocytes assessed as hemolysis after 30 mins by spectrometric analysis. It is filed as cell-based, Erythrocyte. The method in brief:
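Used a 2% mouse erythrocyte suspension in 0.85% NaCl with 10 mM CaCl₂. Compounds (DMSO stock diluted in water) were tested across a graded range, 30 min at room temperature, then centrifuged. Released hemoglobin in the supernatant was read at 540 nm. DMSO was the negative control and 1% Triton X-100 the positive control. EC₅₀ = effective concentration.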

The next data set concerns HL-60. Kind of data set: Cytotoxicity against human HL60 cells for 72 hrs by MTT assay. It is filed as functional, cell-based. To be noted: HL-60, 72 h. The method in brief:
as §1

The structures appear in SMILES notation. ≈ marks a conversion by molar mass, not a printed value. Where only a bound is given, the exact number is not on record here.

In the case of `O=c1c2c[nH]c3ccc(F)cc3c-2nn1-c1nc2ccccc2s1`, the concentration for half-maximal inhibition (IC50) in the data set with SF-295, in the data set with HCT-8, with MDA-MB-435 and in the data set with HL-60 was > 5 µg/mL in each case. Moreover, the EC50 at 30 min in data set [1] was > 250 µg/mL.
Regarding `Cc1ccc2[nH]cc3c(=O)n(-c4nc5ccccc5s4)nc-3c2c1`, the IC50 in the data set on SF-295 was 4.5 µg/mL (≈ 13.5 µM); with HCT-8 it was 4.1 µg/mL (≈ 12.3 µM); in the data set with MDA-MB-435, 2.3 µg/mL (≈ 6.92 µM); in the data set on HL-60 it was > 5 µg/mL. In data set [1], the EC50 at 30 min was > 250 µg/mL.
Turning to `O=c1c2c[nH]c3ccc(Br)cc3c-2nn1-c1nc2ccccc2s1`, the IC50 is 4.1 µg/mL (≈ 10.3 µM) in the data set with SF-295, > 5 µg/mL in the data set with HCT-8, 1.6 µg/mL (≈ 4.03 µM) in the data set on MDA-MB-435 and 3 µg/mL (≈ 7.55 µM) in the data set on HL-60. In addition, in data set [1], the EC50 at 30 min was > 250 µg/mL.
For `COc1ccc2[nH]cc3c(=O)n(-c4nc5ccccc5s4)nc-3c2c1`, in that order: > 5 µg/mL, > 5 µg/mL, > 5 µg/mL, > 5 µg/mL and > 250 µg/mL.
Taken in the same sequence, the figures for `O=c1c2c[nH]c3ccc(Cl)cc3c-2nn1-c1nc2ccccc2s1` were > 5 µg/mL, > 5 µg/mL, > 5 µg/mL, > 5 µg/mL and > 250 µg/mL.
For `O=c1c2c[nH]c3ccccc3c-2nn1-c1nc2ccccc2s1`, in that order: > 5 µg/mL, > 5 µg/mL, > 5 µg/mL, > 5 µg/mL and > 250 µg/mL.
As to `O=c1c2c[nH]c3ccc([N+](=O)[O-])cc3c-2nn1-c1nc2ccccc2s1`, the IC50 with SF-295, in the data set on HCT-8, with MDA-MB-435 and in the data set on HL-60 was > 5 µg/mL throughout. The half-maximal effective concentration (EC50) at 30 min in data set [1] was > 250 µg/mL.
On to `COc1cccc2c1C(=O)c1c(O)c3c(c(O)c1C2=O)C[C@@](O)(C(=O)CO)C[C@@H]3O[C@H]1C[C@H](N)[C@H](O)[C@H](C)O1` [DOXORUBICIN], for which the IC50 came to 0.06 µg/mL (≈ 0.11 µM) with HCT-8, 0.69 µg/mL (≈ 1.27 µM) in the data set with MDA-MB-435 and 0.03 µg/mL (≈ 0.0552 µM) with HL-60.

These data come from ChEMBL document CHEMBL1759952, “Synthesis and anticancer activities of some novel 2-(benzo[d]thiazol-2-yl)-8-substituted-2H-pyrazolo[4,3-c]quinolin-3(5H)-ones” (Eur J Med Chem, 2011).
